Compound activity: PubChem, several laboratories
Rows were chosen to be rich in hits. Some 2.3% of all compounds tested hit in one or more screens of this group.
T cell modulator – T cell immune modulators affecting CD8 T cell-vesicle binding. 2C CD8+ T cell-vesicle binding, flow cytometry; stronger effect = lower value. response (vesicle binding), % at 7 µM. 330,000 compounds, 0.068% hits. AID 2052;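 active means response, share of CD8 T cells binding vesicles, and their 90th percentile fluorescence all below set limits, cut at about 80% in these data, passing the limit was not always enough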;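 further: values below 100% mean blocked vesicle binding to the CD8+ T cells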
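Incubation: binding step 1.5 h, 37 °C, antibody labelling 20 min, ice; system: murine 2C transgenic CD8+ T lymphocytes; technique: cytometric PE anti-B7-1 and Alexa647 anti-CD8 signals after 1% paraformaldehyde fixation; also added: QL9-charged Drosophila Ld/ICAM-1/B7-1 vesicles; control set: naked versus QL9-loaded vesicles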
GPR7 antag – blocks human GPR7 receptor signaling; 290,000 compounds, 1.1% hits; GPR7-expressing cells, fluorescence antagonist assay; P48145; inhibition, % at 4.4 µM; in the data active means inhibition above about 16%, passing the limit was not always enough;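 further: cells stimulated with the agonist NPW; 0% = agonist with vehicle and 100% = vehicle without agonist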
Target sequence (P48145 whole entry, looked up): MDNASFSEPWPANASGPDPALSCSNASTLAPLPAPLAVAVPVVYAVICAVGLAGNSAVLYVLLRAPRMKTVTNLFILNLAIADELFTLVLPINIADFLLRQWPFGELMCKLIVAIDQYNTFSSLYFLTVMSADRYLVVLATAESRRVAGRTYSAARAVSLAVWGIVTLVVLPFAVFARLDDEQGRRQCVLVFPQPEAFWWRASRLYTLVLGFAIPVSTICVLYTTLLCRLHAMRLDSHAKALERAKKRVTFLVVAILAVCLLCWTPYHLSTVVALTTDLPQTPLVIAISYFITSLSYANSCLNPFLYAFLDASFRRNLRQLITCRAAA
p-CIP stab down – compounds decreasing mouse p/CIP protein stability | Q05BA5 | F442A p/CIP-EGFP cells, EGFP fluorescence, 16 h | decrease of EGFP signal, % at 10 µM | 290,000 compounds, 0.01% hits;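 active means EGFP signal decrease of at least 30% at 10 µM or well 3 SD below plate mean, unless failing retest; inactive means the rest, including hits failing retest or dose response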
DSG3 Ab inh – blocks pemphigus antibody binding to human desmoglein-3 | DSG3-coupled beads, scFv-anti-DSG3-GFP binding, flow cytometry; stronger effect = lower value | binding (percent of control), % at 10 µM | 310,000 compounds, 0.48% hits | AID 588358;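 active means binding more than 3 SD below its plate's average and above zero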
CHT PAM – allosteric activators of human choline transporter CHT; CHT-expressing cells, membrane potential dye, choline EC20; stronger effect = higher value; LV-AA mutant CHT in HEK293 cells; 310,000 compounds, 0.49% hits; B-score at 10 µM;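 active means initial fluorescence not abnormally high and integrated response B-score, plate-corrected, over 3 SD above library mean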
CHT block – inhibits the human high affinity choline transporter; Q9GZV3; CHT-expressing cells, membrane potential dye, choline response; stronger effect = lower value; B-score at 10 µM; 310,000 compounds, 0.86% hits; AID 488975;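 active means B-score over 3 SD under the library average, and starting fluorescence ratio not unusually high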;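 further: choline stimulus applied at its EC90 after an EC20 pre-addition; B-score computed on integrated fluorescence ratio after choline addition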
* = called active by the depositor; i = inactive; . = not tested or not shown.

SMILES | T cell modulator | GPR7 antag | p-CIP stab down | DSG3 Ab inh | CHT PAM | CHT block
CC(Oc1ccc2c(-c3ccccc3)cc(=O)oc2c1)C(=O)O (centres undefined) | . | 3.0 | -4.6 | 104.2 | i | i
C=CCN1C(=O)C(Cc2ccc(F)cc2)S/C1=N/N=C/c1ccco1 (centres undefined) | 0.0* | -7.8 | -6.7 | 94.4 | i | i
NS(=O)(=O)c1ccc(NC(=S)NCCc2ccccc2)cc1 | 400.6 | 4.3 | -17.6 | 93.8 | i | i
COc1ccc(NC(=O)c2cc3c(COC(C)=O)cnc(C)c3oc2=Nc2cccc(C(=O)O)c2)c(OC)c1 | 209.4 | -12.2 | -12.7 | 66.0* | i | i
C=CC(C)(C)c1c(O)c(CC=C(C)C)c(O)c2c(=O)c3ccc(O)c(O)c3oc12 | 32.0* | . | . | 93.2 | i | i
Cc1c(C(=O)NCc2ccc3c(c2)OCO3)sc2nc(-c3ccccc3)cn12 | 965.5 | 3.9 | -19.0 | 57.5* | i | i
CC(C)Cn1c(N)c(C(=O)COC(=O)c2cc(F)cc(F)c2)c(=O)n(C)c1=O | 473.2 | 18.1* | -20.5 | 102.1 | i | i
Cn1c(=O)c2[nH]c(C=Cc3ccc4c(c3)OCO4)nc2n(C)c1=O | . | . | . | 108.2 | . | .
Cc1sc2ncn(CC(=O)Nc3c(F)cccc3F)c(=O)c2c1S(=O)(=O)N1CCC(C)CC1 | 223.8 | -3.2 | -5.3 | 55.3* | i | i
CSc1n[nH]c(-c2sccc2OCc2ccc(C)cc2)n1 | 890.9 | 0.5 | -2.1 | 103.9 | i | i
COC(=O)c1ccc(C)cc1 | 311.0 | . | . | 102.4 | . | .
C[C@@H]1C(NC(=O)c2ccccc2)CC2CC1C2(C)C (some centres undefined) | 200.2 | 8.9 | 9.6 | 107.7 | i | -4.98*
CCc1ccc(N(C(C)=O)c2nc(CCl)cs2)cc1 | 864.0 | -3.7 | 9.1 | 86.8* | i | i
Cc1ccc(S(=O)(=O)N2C[C@H]3[C@H]4C(=O)N(c5ccccc5)C(=O)[C@H]4C[C@H](OC(=O)Nc4cccs4)[C@@]3(O)C2)cc1 | . | . | . | 95.2 | . | .
COC1=C(Nc2ccc(OC)cc2)C(=O)C(OC)=C(Nc2ccc(OC)cc2)C1=O | . | . | . | 92.8 | . | .
O=C(NCCc1ccccc1)C(=O)NCC1CCCN1S(=O)(=O)c1cccs1 (centres undefined) | 156.3 | . | . | 103.5 | i | i
Cc1cccc(N(C(=O)c2snc(C(N)=O)c2N)C(C(=O)NCC2CCCO2)c2ccc(N(C)C)cc2)c1C (centres undefined) | 0.0* | -13.3 | -16.9 | 103.6 | i | i
C1=C(c2ccc(-c3ccccc3)cc2)Nc2ncnn2C1c1ccco1 (centres undefined) | . | 25.6* | -133.0 | 111.0 | . | .
O=C(CN1CCOCC1)Nc1c(C(=O)C2CC2)oc2ccccc12 | 344.1 | -6.3 | -10.5 | 101.4 | i | i
O=c1oc2ccccc2c2c1ncn2CCN1CCOCC1 | 710.7 | 3.3 | -11.3 | 93.8 | i | i
COc1ccc(/C=C/c2cc(O)cc(OC3OC(CO)C(O)C(O)C3O)c2)cc1 (centres undefined) | . | . | . | 99.1 | . | .
CCSc1nnc(NC(=O)CSc2nnc(CNC(=O)c3ccccc3F)o2)s1 | 239.8 | -4.4 | -15.5 | 53.9* | i | i
CN1CCN(Cc2nc3ccccc3c(=O)n2Cc2nc(-c3ccc([N+](=O)[O-])cc3)cs2)CC1 | 209.0 | 13.3 | -10.3 | -159.8* | i | i
Cc1ccc(S(=O)(=O)N2C[C@H]3C(=O)C[C@@H](c4cccc(Cl)c4)N(S(=O)(=O)c4ccc(C)cc4)[C@H]3C[C@H]2c2ccccc2)cc1 | . | . | . | 97.1 | . | .
c1ccc(CSc2ccc(-c3ccc4c(c3)OCO4)nn2)cc1 | 920.1 | 8.2 | 1.0 | 1.2* | i | i
SMILES | T cell modulator | GPR7 antag | p-CIP stab down | DSG3 Ab inh | CHT PAM | CHT block
CSc1ccc(C2=C/C(=C3/SC(=S)NC3=O)c3ccccc3O2)cc1 | . | . | . | 80.7* | . | .
CC1(C)CC(=O)C/C(=N/NC(=O)COc2ccc(Cl)cc2Cl)C1 | 180.6 | -13.2 | -15.4 | . | i | i
CCN(CC)S(=O)(=O)c1cc(C(=O)n2cccn2)c(Cl)cc1Cl | 532.6 | 18.9* | -3.5 | 96.1 | i | i
CCn1c(CSc2nnc3ccccn23)nc2cc(C(=O)O)ccc21 | 176.9 | -4.8 | -11.7 | 36.3* | i | i
CCCSc1nnc(-c2cccc(S(=O)(=O)N(C)C)c2)n1-c1cc(OC)ccc1OC | 360.8 | 19.8* | -10.1 | 98.1 | i | i
CCOC(=O)C1(CC2CCCCO2)CCN(S(=O)(=O)c2ccc(C)s2)CC1 (centres undefined) | 13.2* | -15.2 | -0.2 | 101.8 | i | i
